According to ChEMBL document CHEMBL1124462, “Synthesis, DNA binding, and biological evaluation of synthetic precursors and novel analogues of netropsin” (J Med Chem, 1989):
Converted amounts (≈) assume the structure as drawn.

How the values were obtained:
Raji = experiment: Dose required to inhibit Human B-Lymphoblast (Raji) cell proliferation by 50%; type: functional; conditions: read-out: CD50 (the source's name)
Human alphaherpesvirus 2 = experiment: Minimum inhibitory concentration required to reduce herpes simplex virus-2(G) induced cytopathogenicity by 50% in primary rabbit kidney cells (PRK); type: functional
In short: (§1)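 Cell cultures (PRK, HeLa or Vero B) are infected at 100 × CCID50. Cytopathogenicity is recorded once it reaches completion in the untreated virus-infected controls. The minimum inhibitory concentration is given in μg/mL.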

[1] = Dose required to inhibit Human T-Lymphoblast (Molt/4F) cell proliferation by 50%; type: functional; conditions: read-out: CD50 (the source's name)
HeLa [2] = experiment: Minimum inhibitory concentration required to reduce polio virus -1 induced cytopathogenicity by 50% in HeLa cells; type: functional; conditions: Homo sapiens
Vero [3] = experiment: Minimum inhibitory concentration required to reduce parainfluenza virus-3 induced cytopathogenicity by 50% in african green monkey (VeroB) cells; type: functional, Human respirovirus 3; conditions: Chlorocebus sabaeus; in short: as §1
HeLa [4] = experiment: Minimum cytotoxic concentration required to cause a microscopically detectable alteration of normal cell morphology and show antiviral activity in HeLa cells; type: functional; conditions: Homo sapiens
In short: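 HeLa cell cultures exposed to compound for the same duration as the antiviral assay, then examined microscopically. The minimum cytotoxic concentration is the lowest level causing detectable alteration of normal cell morphology. Values are in μg/mL.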

Vero [5] = experiment: Minimum cytotoxic concentration required to cause a microscopically detectable alteration of normal cell morphology and show antiviral activity in african green monkey (Vero B) cells; type: functional; conditions: Chlorocebus sabaeus
Human alphaherpesvirus 1 = experiment: Minimum inhibitory concentration required to reduce herpes simplex virus-1 (KOS) induced cytopathogenicity by 50% in primary rabbit kidney cells(PRK); type: functional; in short: as §1
[6] = test system: Vesicular stomatitis virus; experiment: (§2) Minimum inhibitory concentration required to reduce vesicular stomatitis virus induced cytopathogenicity by 50% in primary rabbit kidney cells (PRK); type: functional
HeLa [7] = experiment: Minimum inhibitory concentration required to reduce vesicular stomatitis virus induced cytopathogenicity by 50% in HeLa cells; type: functional; conditions: Homo sapiens
Oryctolagus cuniculus = species on record: Oryctolagus cuniculus; experiment: Minimum cytotoxic concentration required to cause a microscopically detectable alteration of normal cell morphology and show antiviral activity in primary rabbit kidney (PRK) cells; type: functional
Sindbis virus = experiment: Minimum inhibitory concentration required to reduce Sindbis virus induced cytopathogenicity by 50% in african green monkey (VeroB) cells; type: functional; in short: as §1
[8] = test system: Mammalian orthoreovirus 1; experiment: Minimum inhibitory concentration required to reduce reovirus-1 induced cytopathogenicity by 50% in african green monkey (VeroB)cells; type: functional; in short: as §1
L1210 = experiment: Dose required to inhibit Murine leukemia (L1210) cell proliferation by 50%; type: functional; conditions: Mus musculus, read-out: CD50 (the source's name)
Vero [9] = experiment: Minimum inhibitory concentration required to reduce Coxsackie virus B4 induced cytopathogenicity by 50% in african green monkey (VeroB) cells; type: functional, Coxsackievirus B4; conditions: Chlorocebus sabaeus; in short: as §1
HeLa [10] = experiment: Minimum inhibitory concentration required to reduce Coxsackie virus B4 induced cytopathogenicity by 50% in HeLa cells; type: functional; conditions: Homo sapiens; in short: as §1
Semliki Forest virus = experiment: Minimum inhibitory concentration required to reduce semliki forest virus induced cytopathogenicity by 50% in african green monkey (VeroB) cells; type: functional; in short: as §1
Nucleic Acid [11] = experiment: Ratio of association constant of poly (dA-dT) and poly (dG-dC); type: nucleic-acid assay
In short: (§3)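 Kapp for poly(dA-dT) and for poly(dG-dC) is each determined by ethidium bromide competition in 0.01 M cacodylate, pH 7.0, 25 °C, with 1.26 μM ethidium and 1 μM polynucleotide. IC50 comes from a fitted competition sigmoid and is converted to Kapp assuming a four-base-pair binding size. The ratio is taken between the two polynucleotides.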

[12] = Dose required to inhibit Murine mammary carcinoma (FM3A) cell proliferation by 50%; type: functional; conditions: Mus musculus, read-out: CD50 (the source's name)
Nucleic Acid [13] = experiment: Association constant against polynucleotide poly (dG-dC); type: nucleic-acid assay
In short: (§4)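 Competition with ethidium bromide binding at 25 °C in 0.01 M cacodylate buffer, pH 7.0, with 1.26 μM ethidium bromide and 1 μM polynucleotide. Bound ethidium is estimated from its fluorescence increase (V = 34 for poly(dA-dT), 25 for poly(dG-dC)). IC50 for 50% ethidium displacement comes from a fitted competition sigmoid. Kapp is calculated from IC50 assuming a binding size of four base pairs.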

Nucleic Acid [14] = experiment: Association constant against the polynucleotide poly (dA-dT).; type: nucleic-acid assay; in short: as §4
[15] = Minimum inhibitory concentration required to reduce herpes simplex virus-2 (G)induced cytopathogenicity by 50% in primary rabbit kidney cells (PRK); type: functional; conditions: Oryctolagus cuniculus
[16] = Minimum inhibitory concentration required to reduce herpes simplex virus-1 (KOS)induced cytopathogenicity by 50% in primary rabbit kidney cells (PRK); type: functional; conditions: Oryctolagus cuniculus
[17] = as §2; type: functional; conditions: Oryctolagus cuniculus
FM3A = experiment: In vitro inhibition of FM3A (murine mammary carcinoma) cell proliferation.; type: functional; conditions: Mus musculus, read-out: CD50 (the source's name)
Nucleic Acid [18] = experiment: Ratio of association constant of poly(dA-dT) and poly(dG-dC); type: nucleic-acid assay; in short: as §3
Nucleic Acid [19] = experiment: Association constant against the polynucleotide poly(dA-dT); type: nucleic-acid assay; in short: as §4

| SMILES | CC50 (Raji) [µg/mL] | MIC (Human alphaherpesvirus 2) [µg/mL] | CC50 [1] [µg/mL] | MIC (HeLa [2]) [µg/mL] | MIC (Vero [3]) [µg/mL] | MCC (HeLa [4]) [µg/mL] | MCC (Vero [5]) [µg/mL] | MIC (Human alphaherpesvirus 1) [µg/mL] | MIC [6] [µg/mL] | MIC (HeLa [7]) [µg/mL] | MCC (Oryctolagus cuniculus) | MIC (Sindbis virus) [µg/mL] | MIC [8] [µg/mL] | CC50 (L1210) [µg/mL] | MIC (Vero [9]) [µg/mL] | MIC (HeLa [10]) [µg/mL] | MIC (Semliki Forest virus) [µg/mL] | Ratio (Nucleic Acid [11]) | K app (Nucleic Acid [13]) [M⁻¹] | K app (Nucleic Acid [14]) [M⁻¹] | other results |
| --- | --- | --- | --- | --- | --- | --- | --- | --- | --- | --- | --- | --- | --- | --- | --- | --- | --- | --- | --- | --- | --- |
| Cn1c(C(=O)O)ccc1[N+](=O)[O-] | > 50 | > 400 | > 50 | > 400 | > 200 | > 400 | > 400 | > 400 | > 400 | > 200 | >400 µg/mL | > 100 | > 100 | > 50 | > 100 | 70 (≈ 411 µM) | > 200 | – | – | – | – |
| Cn1cc(NC(=O)c2cc(NC(=O)CNC(=N)N)cn2C)cc1C(=O)NCCCNCCCCN | > 200 | – | > 200 | – | > 200 | > 200 | ≥ 200 | – | – | – | >=400 ug ml-1 | > 200 | > 100 | > 200 | > 200 | > 200 | > 200 | 2.63 | 7.6e+06 | 2e+07 | CC50 [12]: > 200 µg/mL; MIC [15]: > 200 µg/mL; MIC [16]: > 200 µg/mL |
| NC(=O)c1ncn([C@@H]2O[C@H](CO)[C@@H](O)[C@H]2O)n1 [RIBAVIRIN] | – | – | – | 70 (≈ 287 µM) | 20 (≈ 81.9 µM) | > 200 | > 400 | – | – | 20 (≈ 81.9 µM) | >400 µg/mL | 70 (≈ 287 µM) | 20 (≈ 81.9 µM) | – | 70 (≈ 287 µM) | 70 (≈ 287 µM) | 150 (≈ 614 µM) | – | – | – | MIC [15]: > 400 µg/mL; MIC [17]: > 400 µg/mL; MIC [16]: > 400 µg/mL |
| CC(NC(=O)c1cc(NC(=O)c2cc([N+](=O)[O-])cn2C)cn1C)C(=O)NC(C)C(=O)OC(C)(C)C (stereo unspecified) | 33 (≈ 67.3 µM) | > 200 | 29 (≈ 59.1 µM) | – | > 200 | > 400 | > 200 | > 100 | > 100 | – | >400 µg/mL | > 100 | > 200 | 28.8 (≈ 58.7 µM) | > 200 | > 200 | > 200 | 0.033 | 20000 | 650 | CC50 (FM3A): 27.2 µg/mL (≈ 55.5 µM) |
| CC(NC(=O)c1cc(NC(=O)c2cc(NC(=O)CNC(=N)N)cn2C)cn1C)C(=O)OC(C)(C)C (stereo unspecified) | > 100 | > 400 | > 100 | – | > 400 | > 400 | > 400 | > 400 | > 400 | – | >400 µg/mL | > 400 | > 400 | > 100 | > 400 | > 400 | > 400 | 0.87 | 10000 | 8700 | CC50 (FM3A): > 100 µg/mL |
| Cn1cc(NC(=O)c2cc([N+](=O)[O-])cn2C)cc1C(=O)NCCC(=N)N | > 100 | > 200 | > 100 | – | > 200 | > 400 | 400 | > 200 | > 100 | – | 400 µg/mL | > 300 | > 100 | > 100 | > 200 | > 400 | 300 (≈ 830 µM) | – | < 100 | – | Ratio (Nucleic Acid [18]): > 120; K app (Nucleic Acid [19]): 12000 M⁻¹ |
| Cn1cc(NC(=O)c2cc(NC(=O)CNC(=N)N)cn2C)cc1C(=O)NCCC(=N)N [NETROPSIN] | 139 (≈ 323 µM) | – | > 100 | > 100 | > 400 | > 100 | > 400 | – | – | > 100 | >400 µg/mL | > 400 | > 400 | 295 (≈ 685 µM) | > 400 | > 100 | > 400 | 23500 | 31000 | 7.3e+08 | CC50 [12]: 321 µg/mL (≈ 746 µM); MIC [15]: > 400 µg/mL; MIC [17]: > 400 µg/mL; MIC [16]: > 400 µg/mL |
